Bioassay records: PubChem BioAssay, Broad Institute
Only some compounds are listed: those with a hit (about 5.9% of all), similar ones and a draw of the others.
Pf Dd2 inh – blocks growth of Plasmodium falciparum Dd2 parasites; activity change, % at 10 µM; P. falciparum Dd2 growth, SYBR Green, 72 h; active compounds read low; actives 2.3% (n = 94,000); in the data active = activity change below about -80%
IDH1 R132H inh – inhibitors of human IDH1 R132H. O75874. IDH1 R132H reductase, diaphorase/resazurin fluorescence, 60 min. inhibition, % at 10 µM. actives 0.18% (n = 70,000); in the data active = inhibition above about 34%;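 also: 0% = DMSO and 100% = no enzyme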
Target sequence (O75874 whole entry R132H): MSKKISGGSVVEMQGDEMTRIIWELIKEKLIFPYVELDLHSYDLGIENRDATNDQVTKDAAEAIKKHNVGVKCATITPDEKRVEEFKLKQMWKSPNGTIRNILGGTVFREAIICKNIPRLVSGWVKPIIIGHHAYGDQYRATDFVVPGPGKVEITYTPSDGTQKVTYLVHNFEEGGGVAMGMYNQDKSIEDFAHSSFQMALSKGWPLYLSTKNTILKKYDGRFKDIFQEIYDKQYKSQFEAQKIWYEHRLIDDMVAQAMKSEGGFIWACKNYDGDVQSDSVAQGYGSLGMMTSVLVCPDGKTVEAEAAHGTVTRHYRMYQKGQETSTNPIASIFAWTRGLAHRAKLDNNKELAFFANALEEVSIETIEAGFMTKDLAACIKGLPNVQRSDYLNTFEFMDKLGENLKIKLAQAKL
T cruzi growth – blocks T. cruzi growth in NIH3T3 culture | T. cruzi beta-gal in NIH3T3, GalScreen luminescence, 90 h | inhibition, % at 8.34 µM | actives 5.9% (n = 77,000);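 active = mean inhibition above about 93%, with at least 55% of replicates each passing it, limit read from the data, passing the limit was not always enough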
GASC1 inh – inhibitors of human demethylase GASC-1 KDM4C; actives 0.15% (n = 96,000); AID 720574; inhibition, % at 12.5 µM; GST-KDM4C 2-372, H3K9me3 peptide, LANCE TR-FRET;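 active = mean replicate inhibition above about 25%, with at least 55% of replicates also reaching it, limit read from the data, passing the limit was not always enough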
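Assay system: GST-GASC-1 enzyme fragment 2-372 | Amount: 10 nM enzyme | Medium: HEPES buffer, pH 7.5, plus ascorbate | Reagent: H3K9me3 peptide substrate, Fe(II), 2-oxoglutarate | Doses: Single-point compound screen | Incubation: 30 min demethylation and 1 h detection at room temperature | Measured by: LANCE TR-FRET, excitation 340 nm, emissions 618 and 671 nm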
* marks the source's active call; other numbers are inactive results; / = no result given.

SMILES	Pf Dd2 inh	IDH1 R132H inh	T cruzi growth	GASC1 inh
C[C@@H]1CN([C@@H](C)CO)C(=O)Cc2cc(NC(=O)c3ccncc3)ccc2O[C@@H]1CN(C)Cc1ccc(-c2ccccc2)cc1	-26.0	-0.1	47.9	-0.7
O=C(NCC[C@H]1CC[C@H](NC(=O)c2ccncc2)[C@H](CO)O1)Nc1ccc(Cl)cc1	0.2	-0.1	-35.8	-0.7
CN(C)C(=O)C[C@@H]1C[C@@H]2c3cc(NC(=O)Nc4ccccc4)ccc3O[C@@H]2[C@@H](CO)O1	-49.5	73.4*	-9.8	31.7*
C[C@@H]1CN([C@@H](C)CO)C(=O)Cc2cc(NS(=O)(=O)c3cccs3)ccc2O[C@H]1CN(C)Cc1ccc(C(=O)Nc2ccccc2N)cc1	-23.0	0.4	20.9	-0.3
Cc1cc(C(=O)Nc2cccc3c2O[C@H](CN(C)Cc2ccc(C(=O)Nc4ccccc4N)cc2)[C@@H](C)CN([C@H](C)CO)C3=O)n(C)n1	-88.3*	/	97.7	17.3
C[C@@H]1CN([C@@H](C)CO)C(=O)c2cccc(NC(=O)c3nc4ccccc4s3)c2O[C@H]1CN(C)C(=O)NC1CCCCC1	-88.7*	-1.8	0.2	0.7
Cc1ccc2oc(-c3cccc(NC(=O)COc4ccccc4C)c3C)nc2c1	/	0.3	/	/
CC(C)NC(=O)Nc1ccc2c(c1)CC(=O)N([C@@H](C)CO)C[C@@H](C)[C@H](CN(C)Cc1ccc(Cl)c(Cl)c1)O2	-82.0*	-1.8	/	0.5
Cc1noc(C)c1NC(=O)N(C)C[C@H]1Oc2c(NC(=O)CCCCCC(=O)Nc3ccccc3N)cccc2C(=O)N([C@@H](C)CO)C[C@H]1C	-85.8*	/	/	0.1
C[C@@H]1CN([C@@H](C)CO)C(=O)c2c(c3ccccc3n2C)-c2ccccc2CO[C@H]1CN(C)Cc1ccc(Oc2ccccc2)cc1	-77.9	/	/	-6.5
CCC(=O)N[C@@H]1CC[C@H](CCn2cc(-c3cccc(OC)c3)nn2)O[C@@H]1CO	-19.7	-0.1	-40.8	29.0*
COC(=O)CCCCCCC(=O)N/N=C/c1cccc(O)c1O	/	-0.4	/	/
Cc1ccccc1S(=O)(=O)N1CC(=O)N2[C@H](CO)[C@H](c3ccc(C#Cc4ccccc4)cc3)[C@H]2C1	-40.9	/	/	-2.9
COc1ccc(-n2c(SCC(=O)NC3CCCCC3)nnc2-c2cccs2)cc1	/	0.1	/	/
CCc1cnc(N2[C@H](C#N)[C@@H](c3ccc(C#CC(C)C)cc3)[C@H]2CO)s1	-23.2	/	82.6	-0.6
C[C@H]1CN([C@@H](C)CO)C(=O)c2c(c3ccccc3n2C)-c2ccccc2CO[C@@H]1CN(C)Cc1ccccc1C(F)(F)F	-84.9*	/	/	-5.7
CCOC(=O)N1CCN(Cc2nnc(-c3ccc4c(c3)OCO4)o2)CC1	/	0.1	/	/
COc1ccc2c3c([nH]c2c1)[C@H](CO)N(C(=O)Nc1ccc(F)cc1)CC31CN(Cc2ccc(F)cc2)C1	-82.4*	/	/	-4.6
CCC(=O)NC(c1ccccc1OC)c1c(O)ccc2ccccc12 (configuration not stated)	/	3.0	/	/
Cc1ccc(NC(=O)CN(c2c(C)cccc2C)S(C)(=O)=O)cc1C	/	-0.1	/	/
CC(C)CC#Cc1ccc([C@@H]2[C@@H](CO)N3CCCCN(S(=O)(=O)Cc4ccccc4)C[C@@H]23)cc1	-82.8*	/	79.9	0.7
Cc1nc(SCC(=O)Nc2ccccc2)n[nH]1	/	0.2	/	/
COC(=O)c1cc(NC(=O)COc2ccccc2OC)cc(C(=O)OC)c1	/	-0.9	/	/
COc1ccc(S(=O)(=O)N(C)C[C@@H]2OCCCC[C@H](C)Oc3ccc(NC(=O)Nc4cccc5ccccc45)cc3C(=O)N([C@@H](C)CO)C[C@H]2C)cc1	-89.2*	0.9	18.2	-2.4
C[C@@H]1CN([C@@H](C)CO)C(=O)c2cc(NC(=O)Nc3ccccc3)ccc2O[C@@H](C)CCCCO[C@@H]1CN(C)S(=O)(=O)c1ccc(Cl)cc1	-87.4*	-2.8	-119.5	2.1
COc1ccc(NC(=O)Nc2ccc3c(c2)C(=O)N([C@@H](C)CO)C[C@@H](C)[C@H](CN(C)Cc2ccc(C(F)(F)F)cc2)OCCCC[C@@H](C)O3)cc1	-85.5*	0.1	72.0	-0.2
